Reference: ChEMBL document CHEMBL1132389, “Novel farnesol and geranylgeraniol analogues: A potential new class of anticancer agents directed against protein prenylation” (J Med Chem, 1999)

Experiments:
[1] = system: NIH3T3; experiment: Inhibition of anchorage independent growth of H-Ras(61L)CVLL-transformed NIH3T3 fibroblasts in soft agar; format: functional, cell-based; conditions: Mus musculus
Outline: (§1)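 NIH3T3 fibroblasts transfected with H-Ras(61L) (H-Ras-F) or H-Ras(61L)CVLL (H-Ras-GG), kept in DMEM with 10% calf serum and 1% antibiotic/antimycotic at 37 °C, 10% CO2. Two-layer soft agar (0.6% bottom, 0.3% top). Cells seeded in the top layer with compound in ethanol over a concentration range, added only at seeding. Grown 2 weeks at 37 °C. Colonies stained with p-iodonitrotetrazolium violet 24 h before image-analysis count. IC50 reported.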

[2] = system: NIH3T3; experiment: Inhibition of anchorage independent growth of H-Ras(61L)-transformed NIH3T3 fibroblasts in soft agar; format: functional, cell-based; conditions: Mus musculus; outline: as §1
[3] = target: T1, Protein farnesyltransferase (Homo sapiens, UniProt P49354+P49356); experiment: Inhibition of recombinant farnesyltransferase (mFTase) in scintillation proximity assay; format: protein-complex assay
Outline: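 Recombinant mammalian FTase in scintillation proximity assay with streptavidin beads. Substrates: tritiated FPP (15–30 Ci/mmol, final 0.12 μM) and biotin-Aha-TKCVIM peptide (final 0.1 μM). IC50 determined. Ki from the same system with varied tritiated FPP concentrations.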

[4] = target: Protein farnesyl/geranylgeranyl transferase (Homo sapiens) (UniProt P49354+P49356+P53609); experiment: Relative IC50 for farnesyl and geranylgeranyl transferase; format: protein-complex assay
[5] = target: T1, Protein farnesyltransferase; experiment: Relative Vmax compared to FPP in continuous spectrofluorimetric assay
[6] = target: Geranylgeranyl transferase type I (Homo sapiens, UniProt P49354+P53609); experiment: Inhibition of recombinant Geranylgeranyl transferase type I in scintillation proximity assay; format: protein-complex assay
Outline: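 Recombinant mammalian GGTase I in scintillation proximity assay with streptavidin beads, using tritiated GGPP and biotin-Aha-TKCVIL peptide as substrates. Run in the same manner as the FTase assay. IC50 and Ki values determined.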

[7] = system: C=C/C(=C\COP(=O)(O)OP(=O)(O)O)CC/C=C(\C)CCC=C(C)C; experiment: (§2) Km determined in continuous spectrofluorimetric assay; format: protein-complex assay; conditions: Homo sapiens
Outline: (§3)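 Continuous fluorimetric assay with recombinant mammalian FTase and dansyl-GCVLS peptide. Buffer: Tris-HCl pH 7.0, DTT, MgCl2, ZnCl2, with 0.4% n-dodecyl-β-D-maltoside solution. Premixed 5 min at 30 °C. Isoprenoid diphosphate at final 0.10 to 5 μM. Reaction started with enzyme. Fluorescence (ex 350, em 486 nm) read for 300 s at 30 °C. Linear rate converted to μM/s using a separately measured enhancement factor for each substrate. Km derived from the rates.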

[8] = system: C=CC/C(=C\COP(=O)(O)OP(=O)(O)O)CC/C=C(\C)CCC=C(C)C; experiment: as §2; format: protein-complex assay; conditions: Homo sapiens; outline: as §3

Row | Compound | IC50 [3] [µM] | Ratio [4] | IC50 [6] [µM] | IC50 [1] [µM] | IC50 [2] [µM] | also measured
1 | CC/C(=C\CO)CC/C=C(\C)CCC=C(C)C | – | – | – | > 25 | > 25 | –
2 | Protein farnesyltransferase (Homo sapiens) (from UniProt P49354+P49356) | – | – | – | – | – | Km [7]: 0.156 µM; Km [8]: 0.703 µM
3 | C=CC/C(=C\CO)CC/C=C(\C)CCC=C(C)C | – | – | – | > 25 | 10.2 | –
4 | C=C/C(=C\CO)CC/C=C(\C)CC/C=C(\C)CCC=C(C)C | – | – | – | 13.9 | 18 | –
5 | CC(C)=CCC/C(C)=C/CC/C(=C/CO)c1ccccc1 | – | – | – | > 25 | > 25 | –
6 | C=CC/C(=C\CO)CC/C=C(\C)CC/C=C(\C)CCC=C(C)C | – | – | – | 4.6 | > 25 | –
7 | C=C/C(=C\CO)CC/C=C(\C)CCC=C(C)C | – | – | – | 14.1 | 10.9 | –
8 | CC(C)=CCC/C(C)=C/CC/C(=C/COP(=O)(O)OP(=O)(O)O)c1ccccc1 | 0.299 | > 340 | > 100 | – | – | –

Continued, in another order:

Row | IC50 [3] [µM] | Ratio [4] | IC50 [6] [µM] | Compound | IC50 [1] [µM] | IC50 [2] [µM] | also measured
9 | 0.189 | > 530 | > 100 | C=CC/C(=C\COP(=O)(O)OP(=O)(O)O)CC/C=C(\C)CCC=C(C)C | – | – | Krel [5]: 0.0711
10 | 0.173 | 600 | 100 | C=C/C(=C\COP(=O)(O)OP(=O)(O)O)CC/C=C(\C)CCC=C(C)C | – | – | Krel [5]: 0.524
11 | 0.031 | 1600 | 50 | CC(C)=CCC/C(C)=C/CC/C(=C/COP(=O)(O)OP(=O)(O)O)C(C)(C)C | – | – | –
12 | 0.453 | 7.5 | – | C=CC/C(=C\COP(=O)(O)OP(=O)(O)O)CC/C=C(\C)CC/C=C(\C)CCC=C(C)C | – | – | –
13 | 0.715 | 4.3 | 3.05 | C=C/C(=C\COP(=O)(O)OP(=O)(O)O)CC/C=C(\C)CC/C=C(\C)CCC=C(C)C | – | – | –
14 | 0.215 | > 460 | > 100 | CC/C(=C\COP(=O)(O)OP(=O)(O)O)CC/C=C(\C)CCC=C(C)C | – | – | –
